HCT116 PTEN-null – suppresses growth of cells with PTEN deletion | HCT116 PTEN-null viability, CellTiter-Glo, 60 h; stronger effect = lower value | 140,000 tested, 1.2% active | viability, % at 10 µM;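 active = viability at or below a set limit, 4 SD under the median of all tested compounds, cut at about 3.7% in these data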;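 note: PTEN knockout HCT116 line with beta catenin targeted HCT116 as companion control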
Lmaj promast – Leishmania major promastigote growth inhibition | inhibition, % at 10 µM | 200,000 tested, 9% active | AID 1063 | Leishmania major promastigotes, resazurin fluorescence viability; in the data active = inhibition above about 50%;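 note: promastigotes grown with compound for 44 hours at 28 °C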
Dynein transport – dynein cargo transport inhibition. 3617.4 mouse cells, GR-EGFP nuclear translocation imaging; test concentration mostly 20 µM; stimulated with dexamethasone, 1 µM; stronger effect = lower value. z-score, hits read low. 220,000 tested, 0.47% active;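 active = plate z-score of nuclear minus cytoplasmic receptor signal below a set negative limit, without overly bright fluorescence or cell loss, cut at about -3.5 in these data, passing the limit was not always enough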;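 note: z-score of nuclear minus cytoplasmic ring GR-EGFP intensity difference per well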
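Buffer or medium: tet-free, stripped-serum medium; Also added: dexamethasone, 1.0 µM final; Technique: high-content fluorescence imaging after fixation; Times: 48 h induction, 1 h compound, 30 min dex at 37 °C; Read-out: per-cell GR-EGFP intensity, nucleus versus surrounding cytoplasmic ring, well-averaged.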
HCT116 bCat-KO – beta-catenin-lacking colon tumor cell growth suppression. AID 818. 140,000 tested, 1.5% active. viability, % at 10 µM. HCT116 beta-catenin knockout viability, CellTiter-Glo, 60 h; stronger effect = lower value;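 active = viability at or under a set limit, the compound median less 4 SD, cut at about 6% in these data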
Autophagy mod – autophagy modulation, high-content screen; MEF GFP-LC3 puncta imaging; test concentration mostly 10 µM; calls only at 10 µM (by protocol); 190,000 tested, 0.98% active;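 active = percentage of spot-positive cells more than 3 SD above its plate mean, without a fluorescence outlier flag or 80% toxicity; inconclusive = no clear call, values can overlap the other calls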
Dynein inh conf – dynein cargo transport inhibition, confirmation; shares compounds with Dynein transport; 3617.4 GR-EGFP nuclear translocation imaging, dexamethasone-induced; calls only at 20 µM; 1,000 tested, 69% active; AID 463116;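 active = inhibition of receptor movement into the nucleus at or above a set limit in both runs, with normal cell brightness and cell count; inconclusive = limit reached in only one run, brightness and count normal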;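 note: dexamethasone at 1 µM final in well for 30 min; nuclear minus cytoplasmic GR-EGFP mean intensity difference in channel 2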
Each line names hits and unclear results; the compound was inactive in the other large screens (follow-up assays come after a bar, where shown). In the library only some 9.2% were active in any assay of this set; here they are far more common.

O=C(/C=C/c1ccccc1Cl)c1cccnc1	Lmaj promast 97.5, Dynein transport -4.21 | Dynein inh conf active
Cc1c(C#N)c(NC(=O)CCl)n(Cc2cccs2)c1C	Lmaj promast 79.6, Dynein transport -5.25 (no result: HCT116 PTEN-null, HCT116 bCat-KO) | Dynein inh conf active
Cc1cccc(CN2CCN(CC(=O)NCCCN3CCCC3=O)C2=O)c1	none
Cc1ccc(NS(=O)(=O)c2ccc(Cl)c(C(=O)O)c2)cc1S(=O)(=O)N1CCOCC1	none
O=C(Nc1nccs1)c1ccc(NC(=O)C2CC=CCC2C(=O)O)cc1 (stereo not drawn)	none (no result: HCT116 PTEN-null, HCT116 bCat-KO)
COc1ccc(C(=O)CN2C(=O)c3ccccc3C2=O)cc1	none (no result: HCT116 PTEN-null, Lmaj promast, HCT116 bCat-KO, Autophagy mod)
O=C(/C=C/c1ccc(Cl)cc1)c1cccnc1	HCT116 PTEN-null 0.7, Lmaj promast 100.3, Dynein transport -5.09, HCT116 bCat-KO 0.5 | Dynein inh conf active
O=C(NNC(=O)c1ccc(NC(=O)c2ccccc2)cc1)c1ccccc1	none (no result: HCT116 PTEN-null, HCT116 bCat-KO)
N#CC1(C#N)C(c2ccccc2)OC23CCCCC2C1(C#N)C(=N)O3 (stereo not drawn)	Dynein transport -4.19 | Dynein inh conf active
O=C(/C=C/c1cccnc1)/C=C/c1cccnc1	Dynein transport -6.44 (no result: HCT116 PTEN-null, Lmaj promast, HCT116 bCat-KO, Autophagy mod) | Dynein inh conf active
Cc1ccc(Cn2ncc3c(N4CCN(c5ccc(C)cc5)CC4)ncnc32)cc1	none
CN(C)c1ccc(/C=C2\CCC/C(=C\c3ccccc3)C2=O)cc1	none | Dynein inh conf inactive
Cc1c(C(=O)OCC(C)C)[nH]c2c1C(=O)CC(c1cccs1)C2 (stereo not drawn)	none
COc1cccc(-n2c(=O)c3c(C)c(C(=O)N(C)C)sc3n(CC(=O)NCC3CCCO3)c2=O)c1 (stereo not drawn)	none (no result: HCT116 PTEN-null, HCT116 bCat-KO)
Cc1cc(C)c2c(=O)n(CC(=O)NCCCN3CCN(c4ccccc4F)CC3)sc2n1	HCT116 PTEN-null 1.8, Dynein transport -7.91, HCT116 bCat-KO 1.7 | Dynein inh conf active
CCOC(=O)c1c(-c2ccc(C)o2)csc1NC(=S)NC(=O)N(C)C	Dynein transport -3.83 | Dynein inh conf inactive
Cc1ccc(N2C(=O)c3cccc4c(N)ccc(c34)C2=O)c2cccnc12	Dynein transport -5.35 (no result: HCT116 PTEN-null, Lmaj promast, HCT116 bCat-KO, Autophagy mod) | Dynein inh conf inconclusive
CCCCCCCCCCCC(=O)c1c(O)cccc1O	none (no result: HCT116 PTEN-null, HCT116 bCat-KO)
Cc1cc(C)nc(/N=C2\NC(=O)CC(C(=O)O)N2c2cccc(Cl)c2)n1 (stereo not drawn)	none (no result: HCT116 PTEN-null, HCT116 bCat-KO)
CCCOc1ccc(C(=O)CCN2CCN(C(=O)OCC)CC2)cc1	Lmaj promast 96.1, Dynein transport -4.11 (no result: HCT116 PTEN-null, HCT116 bCat-KO) | Dynein inh conf inactive
O=[N+]([O-])c1ccc(Sc2nnnn2-c2ccccc2)nc1	Lmaj promast 81.9, Dynein transport -5.19 (no result: HCT116 PTEN-null, HCT116 bCat-KO) | Dynein inh conf active
O=C(/C=C/c1ccccc1)NC(NC(=S)Nc1ccc(Cl)cc1)C(Cl)(Cl)Cl (stereo not drawn)	none
COC(=O)c1cc([N+](=O)[O-])c(-n2cncn2)c([N+](=O)[O-])c1	Dynein transport -4.61 (no result: HCT116 PTEN-null, HCT116 bCat-KO) | Dynein inh conf active
N#Cc1c(Cl)c(Cl)c2nnc(-c3ccc(Br)cc3)n2c1Cl	Dynein transport -6.28 | Dynein inh conf active
Brc1ccc(C2NCCS2)cc1 (stereo not drawn)	none (no result: HCT116 PTEN-null, HCT116 bCat-KO)
CCc1ccc(C(=O)NNc2ccc(F)cc2F)cc1	none (no result: HCT116 PTEN-null, Lmaj promast, HCT116 bCat-KO, Autophagy mod)
O=C(NCc1ccco1)/C(=C/c1cccnc1)NC(=O)c1ccco1	none
N#Cc1ccc(/C=C/C(=O)c2cccnc2)cc1	Lmaj promast 100.5, Dynein transport -5.05 (no result: HCT116 PTEN-null, HCT116 bCat-KO) | Dynein inh conf active
CCC/C(=N\NC(=O)c1ccccc1C)c1ccccc1	none
O=C(Nc1ccccc1-c1ccccc1)C(c1ccccc1)c1ccccc1	none
CC(=O)N1/C(=C/c2ccc(N(C)C)cc2)C(=O)c2ccccc21	Lmaj promast 100.3, Dynein transport -5.77 (no result: HCT116 PTEN-null, HCT116 bCat-KO) | Dynein inh conf active
O=Cc1s/c(=N\S(=O)(=O)c2ccccc2)n(CCCCl)c1Cl	Dynein transport -5.74 (no result: HCT116 PTEN-null, HCT116 bCat-KO) | Dynein inh conf active
Nc1nnc(C(c2ccccc2)c2ccccc2)s1	none
Cc1ccsc1/C=C/C1=Cc2c(sc(NC(=O)CSc3n[nH]c(N)n3)c2C#N)C(C)(C)C1	Lmaj promast 100.2, Dynein transport -3.58 | Dynein inh conf inactive
COc1ccccc1N1C(=O)C=C(Sc2nc(C)cc(C)n2)C1=O	Dynein transport -3.95 (no result: HCT116 PTEN-null, Lmaj promast, HCT116 bCat-KO, Autophagy mod) | Dynein inh conf active
CC(C)N1CC(O)=C(c2nc3ccccc3[nH]2)C1=N	none
